Screening data (PubChem BioAssay)
In the library only some 5.2% were active in any assay of this set; here they are far more common.
NS3 helicase inh – inhibitors of HCV NS3 helicase, primary screen, biochemical, Cy5 molecular beacon fluorescence; NS3 helicase DNA unwinding; inhibition, % at 10.9 µM; AID 1800, 2009; actives 0.56% (n = 290,000);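 active means inhibition above the mean of all tested compounds plus 3 SD, set per campaign, cut at about 35% in these data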;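 further: 0% = DMSO wells and 100% = thioflavine S control wells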
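System: NS3 helicase fragment of HCV / Schedule: 1 h at 25 °C / Control set: DMSO alone as 0% and 110 µM thioflavine S as 100% / Reagent: Cy5/quencher beacon DNA duplex and ATP to start / Technique: Cy5 fluorescence / Replication: singlicate / Evaluation: % inhibition of end-to-start signal ratio versus controls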
ALR inh – inhibitors of human ALR sulfhydryl oxidase, primary screen, biochemical, H2O2 detection, HRP-luminol luminescence, single point; AID 485317, 2010; purified ALR, DTT oxidation; actives 3.8% (n = 290,000); inhibition, % (concentration not given with the values);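 active means mean replicate inhibition above about 79%, with every replicate also reaching it, limit read from the data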
Target sequence (P55789 whole entry, looked up): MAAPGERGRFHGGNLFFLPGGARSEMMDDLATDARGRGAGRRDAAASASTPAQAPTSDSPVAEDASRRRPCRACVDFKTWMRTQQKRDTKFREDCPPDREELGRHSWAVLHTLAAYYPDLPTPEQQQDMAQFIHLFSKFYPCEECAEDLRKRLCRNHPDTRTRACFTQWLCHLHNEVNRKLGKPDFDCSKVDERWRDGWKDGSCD
core dimer inh – inhibitors of HCV core protein dimerization, primary screen, biochemical, TR-FRET, high-throughput; actives 0.33% (n = 300,000); TR-FRET GST/Flag-core106 dimerization, 1536-well; inhibition, % at 5 µM;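 active means inhibition above the mean of all tested compounds plus 3 SD, set per screening campaign, cut at about 45% in these data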
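Material: Tagged HCV core106 pair (GST and Flag) | Amount: GST-core106 13.5 nM, Flag-core106 17 nM | Medium: KF-containing HEPES buffer, pH 7.45, DTT, CHAPS, BSA | Reagent: Eu donor and XL665 acceptor anti-tag antibodies | Schedule: 4 h at 22.5 °C | Technique: Time-resolved FRET, ex 340 nm, em 617 and 671 nm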
EBNA-1 inhibitor – EBNA-1 DNA-binding inhibitors, primary screen, biochemical, fluorescence polarization | actives 0.34% (n = 300,000) | inhibition, % at 14.8 µM | AID 1950, 2009; in the data active means inhibition above about 28%
M18AAP inhibitor – PfM18AAP inhibitors, malaria aminopeptidase, primary screen, biochemical, QFRET, recombinant enzyme; H-Glu-NHMec fluorogenic cleavage; inhibition, % at 7.35 µM; M18 aspartyl aminopeptidase (Plasmodium falciparum 3D7); actives 1.2% (n = 290,000); AID 1822, 2009;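 active means inhibition above the campaign mean inhibition over all tested compounds plus 3 SD, cut at about 28% in these data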;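 further: 0% = plate median of test compound wells and 100% = 2 mM ZnCl2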
ZTA counter – counter-screen for EBNA-1 inhibitors: inhibitors of Epstein-Barr virus ZTA | P03206 | ZTA-DNA binding, fluorescence polarization | inhibition, % at 11 µM | actives 0.15% (n = 320,000) | AID 2234; in the data active means inhibition above about 33%
Target sequence (P03206 whole entry, looked up): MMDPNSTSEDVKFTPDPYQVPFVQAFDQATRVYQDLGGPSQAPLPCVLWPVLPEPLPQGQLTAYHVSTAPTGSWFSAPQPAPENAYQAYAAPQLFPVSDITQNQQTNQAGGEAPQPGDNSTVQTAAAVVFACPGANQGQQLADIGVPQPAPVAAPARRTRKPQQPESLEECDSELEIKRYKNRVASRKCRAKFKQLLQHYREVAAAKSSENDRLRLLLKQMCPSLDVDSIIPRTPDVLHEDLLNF
* hit, by the source's call.

Results for CCN(CCCNC(=O)C1CCC(=O)N1Cc1ccc(F)cc1)c1cccc(C)c1 (stereo not given) ?
NS3 helicase inh: 18; ALR inh: 99*; core dimer inh: -6; EBNA-1 inhibitor: 10; M18AAP inhibitor: 6; ZTA counter: -9

Results for CC(C)c1ccc(NC2CCCN(C(=O)c3cnsn3)C2)cc1 (stereo not given) ?
NS3 helicase inh: -5; ALR inh: 96*; core dimer inh: -3; EBNA-1 inhibitor: -2; M18AAP inhibitor: 7; ZTA counter: -1

What do the screens show for `O=C(Nc1ccccn1)C(=O)Nc1ccccn1`?
NS3 helicase inh: 1; ALR inh: 0; core dimer inh: 3; EBNA-1 inhibitor: 1; M18AAP inhibitor: 4; ZTA counter: 2

Results for Oc1ccc(/C=N/Nc2ncc(Cl)cc2Cl)cc1 ?
NS3 helicase inh: 7; core dimer inh: -13; EBNA-1 inhibitor: -11; M18AAP inhibitor: 4; ZTA counter: -4

How did Cn1cc(CN2CCC(C(O)c3cccs3)CC2)c(-c2ccccc2F)n1 (stereo not given) do in these assays?
NS3 helicase inh: 4; core dimer inh: -2; EBNA-1 inhibitor: 2; M18AAP inhibitor: 1; ZTA counter: 15

How did COc1ccc(CNC(=O)CS(=O)Cc2nc(-c3ccccc3C)oc2C)cc1 (stereo not given) do in these assays?
NS3 helicase inh: 0; ALR inh: 99*; core dimer inh: -10; EBNA-1 inhibitor: -5; M18AAP inhibitor: -2; ZTA counter: 3

Results for CC(=O)CC(=O)Nc1ccn(-c2ccccc2)n1 ?
NS3 helicase inh: 15; ALR inh: 82*; core dimer inh: -6; EBNA-1 inhibitor: -4; M18AAP inhibitor: -2; ZTA counter: -12

Results for COC(=O)Cc1nnc(SCC(=O)Nc2ccccc2)c2ccccc12 ?
NS3 helicase inh: 5; ALR inh: 98*; core dimer inh: 12; EBNA-1 inhibitor: 8; M18AAP inhibitor: -4; ZTA counter: 6

How did COc1ccc(N2CCN(Cc3nc4c(c(=O)n(C)c(=O)n4C)n3C(C)C(C)=O)CC2)cc1 (stereo not given) do in these assays?
NS3 helicase inh: -2; ALR inh: 89*; core dimer inh: 7; EBNA-1 inhibitor: -17; M18AAP inhibitor: -1; ZTA counter: -1

Results for COc1ccc(OC)c(-c2cc(C(=O)Nc3c(C)n(C)n(-c4ccccc4)c3=O)no2)c1 ?
NS3 helicase inh: -1; ALR inh: 4; core dimer inh: -2; EBNA-1 inhibitor: 3; M18AAP inhibitor: -6; ZTA counter: -5

How did Nc1ccc(-c2nc3ccc(N)cc3o2)cc1 do in these assays?
NS3 helicase inh: 8; ALR inh: 100*; core dimer inh: -11; EBNA-1 inhibitor: 3; M18AAP inhibitor: -2; ZTA counter: 10

How did Cc1ccc(S(=O)(=O)N2CCN(C(=O)COC(=O)C3CCC3)CC2)c(C)c1 do in these assays?
ALR inh: -4; core dimer inh: -2; EBNA-1 inhibitor: 2; ZTA counter: 8

How did COc1cccc(/C=N/Nc2nc3ccccc3[nH]2)c1OC do in these assays?
NS3 helicase inh: -15; core dimer inh: -11; EBNA-1 inhibitor: -8; M18AAP inhibitor: 4; ZTA counter: 6

What do the screens show for `O=C(CSC1=NC2(CCCCC2)N=C1c1ccccc1)Nc1ccc2c(c1)OCCO2`?
NS3 helicase inh: 8; ALR inh: 98*; core dimer inh: 2; EBNA-1 inhibitor: -8; M18AAP inhibitor: 0; ZTA counter: 15

How did O=C(O)c1cc(-c2ccccc2)c(N2CCOCC2)s1 do in these assays?
NS3 helicase inh: -1; ALR inh: 99*; core dimer inh: -4; EBNA-1 inhibitor: -6; M18AAP inhibitor: 14; ZTA counter: 14

Results for CC(OC(=O)COc1ccccc1[N+](=O)[O-])C(=O)Nc1ccc(N2CCOCC2)cc1 (stereo not given) ?
NS3 helicase inh: 1; ALR inh: 76*; core dimer inh: -3; EBNA-1 inhibitor: 2; M18AAP inhibitor: -4; ZTA counter: 6

How did O=[N+]([O-])c1ccc(-c2cnc(NO)nc2)cc1 do in these assays?
NS3 helicase inh: -4; ALR inh: 99*; core dimer inh: 2; EBNA-1 inhibitor: 7; M18AAP inhibitor: 21; ZTA counter: 0

What do the screens show for `COc1ccc(-c2oc3ccccc3c2C(=O)Oc2ccccc2)cc1`?
NS3 helicase inh: 17; ALR inh: 4; core dimer inh: 1; EBNA-1 inhibitor: 10; M18AAP inhibitor: 9; ZTA counter: 5

How did CCOC(=O)N1CCN(S(=O)(=O)N2CCCC(C(=O)NCCCN3CC(C)CC(C)C3)C2)CC1 (stereo not given) do in these assays?
NS3 helicase inh: 5; ALR inh: -4; core dimer inh: 5; EBNA-1 inhibitor: 5; M18AAP inhibitor: -5; ZTA counter: -3

Results for Cc1ccc(CN2Cc3cccc4c3[C@@H](CC2=O)[C@H](O)[C@H](O)C4)cc1 ?
ALR inh: -1; ZTA counter: -1

How did CC(C)c1cc(C(C)C)c(S(=O)(=O)N2c3ccccc3[C@@]3(Br)C[C@H]4C(=O)N[C@@H](Cc5ccccc5)C(=O)N4[C@@H]23)c(C(C)C)c1 do in these assays?
ALR inh: 0; core dimer inh: 46*; EBNA-1 inhibitor: 7; ZTA counter: 24

What do the screens show for `O=C(O)CSc1c(-c2cccs2)[nH]c2ccccc12`?
NS3 helicase inh: 24; ALR inh: 99*; core dimer inh: -28; EBNA-1 inhibitor: -10; M18AAP inhibitor: 7; ZTA counter: -21

What do the screens show for `Cn1c(CCNC(=O)c2ccccc2Cl)n[nH]c1=S`?
NS3 helicase inh: 3; ALR inh: 96*; core dimer inh: -2; EBNA-1 inhibitor: 3; M18AAP inhibitor: -4; ZTA counter: 0

Results for COc1ccc(CCNC(=O)C2CCN(S(=O)(=O)c3ccc(F)cc3)CC2)cc1 ?
NS3 helicase inh: 1; core dimer inh: 12; EBNA-1 inhibitor: 1; M18AAP inhibitor: 2; ZTA counter: 10

How did CCCOC(=O)c1ccc(O)c(OC)c1 do in these assays?
NS3 helicase inh: -1; ALR inh: -1; core dimer inh: -3; EBNA-1 inhibitor: -2; M18AAP inhibitor: -1; ZTA counter: -13

Results for CC(C)c1nnc(NC(=O)c2sc3ccccc3c2Cl)s1 ?
NS3 helicase inh: -7; ALR inh: 98*; core dimer inh: 14; EBNA-1 inhibitor: 11; M18AAP inhibitor: 4; ZTA counter: 3

Results for CCC(C)NC(=O)CS(=O)Cc1nc(-c2cccc(C)c2)oc1C (stereo not given) ?
NS3 helicase inh: -4; ALR inh: 98*; core dimer inh: 2; EBNA-1 inhibitor: -2; M18AAP inhibitor: -9; ZTA counter: 7

How did COc1cccc(-c2nc(CS(=O)(=O)CC(=O)NC3CC3)c(C)o2)c1 do in these assays?
NS3 helicase inh: -2; ALR inh: -8; core dimer inh: -3; EBNA-1 inhibitor: -7; M18AAP inhibitor: -4; ZTA counter: 11

What do the screens show for `CC(C)C[C@H](NC(=O)OC(C)(C)C)C(=O)N[C@@H](CO)[C@H](O)[C@@H]1C[C@@H]1C(=O)N(C)C`?
NS3 helicase inh: 19; ALR inh: 3; core dimer inh: -8; EBNA-1 inhibitor: -11; M18AAP inhibitor: 1; ZTA counter: 20
